Laboratory results as given in ChEMBL document CHEMBL5653631, “A Potent and Selective ULK1 Inhibitor Suppresses Autophagy and Sensitizes Cancer Cells to Nutrient Stress” (iScience, 2018).
One block for each compound: values may come before it.

Assays:
[1] = target: T1, NUAK family SNF1-like kinase 2 (Homo sapiens) (UniProt Q9H093); assay: Inhibition of human recombinant NuaK2 at 500 nM related to control ULK1
T1 sequence (whole entry): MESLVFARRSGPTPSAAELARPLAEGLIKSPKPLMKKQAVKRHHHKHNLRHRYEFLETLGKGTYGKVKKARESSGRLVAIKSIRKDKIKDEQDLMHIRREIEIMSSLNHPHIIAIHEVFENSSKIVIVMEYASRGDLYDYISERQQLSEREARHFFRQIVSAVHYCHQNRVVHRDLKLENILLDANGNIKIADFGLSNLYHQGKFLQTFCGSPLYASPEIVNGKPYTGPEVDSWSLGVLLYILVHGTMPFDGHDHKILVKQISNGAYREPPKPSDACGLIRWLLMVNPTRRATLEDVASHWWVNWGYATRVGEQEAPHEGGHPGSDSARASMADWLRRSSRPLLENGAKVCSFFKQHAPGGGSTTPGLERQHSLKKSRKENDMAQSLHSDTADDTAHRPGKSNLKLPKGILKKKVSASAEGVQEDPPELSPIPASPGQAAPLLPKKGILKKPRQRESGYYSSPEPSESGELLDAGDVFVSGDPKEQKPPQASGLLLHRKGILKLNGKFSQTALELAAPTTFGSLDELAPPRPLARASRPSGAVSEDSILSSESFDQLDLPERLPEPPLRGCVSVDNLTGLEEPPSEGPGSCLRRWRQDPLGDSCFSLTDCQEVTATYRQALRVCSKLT

[2] = target: G protein-coupled receptor kinase 5 (Homo sapiens) (UniProt P34947); assay: Inhibition of human recombinant GPRK5 at 15 nM related to control ULK1
G protein-coupled receptor kinase 5 (Homo sapiens), sequence (P34947 whole entry, looked up): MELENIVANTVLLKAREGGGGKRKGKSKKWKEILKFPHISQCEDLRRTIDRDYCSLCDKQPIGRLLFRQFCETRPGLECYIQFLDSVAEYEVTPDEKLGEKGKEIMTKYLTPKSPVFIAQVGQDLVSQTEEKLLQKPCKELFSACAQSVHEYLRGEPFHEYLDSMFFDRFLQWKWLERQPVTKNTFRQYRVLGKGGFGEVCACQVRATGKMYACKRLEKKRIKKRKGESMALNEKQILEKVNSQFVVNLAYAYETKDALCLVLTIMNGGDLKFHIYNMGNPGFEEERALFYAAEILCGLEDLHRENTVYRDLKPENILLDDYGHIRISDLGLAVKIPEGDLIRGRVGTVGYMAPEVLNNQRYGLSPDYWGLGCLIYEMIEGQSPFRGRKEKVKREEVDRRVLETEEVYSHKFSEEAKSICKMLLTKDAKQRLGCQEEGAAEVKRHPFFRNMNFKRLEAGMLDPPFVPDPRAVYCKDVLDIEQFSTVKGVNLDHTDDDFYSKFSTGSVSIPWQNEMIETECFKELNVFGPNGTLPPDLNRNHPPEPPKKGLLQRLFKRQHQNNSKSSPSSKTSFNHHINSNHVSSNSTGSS

[3] = target: Serine/threonine-protein kinase pim-2 (Homo sapiens) (UniProt Q9P1W9); assay: Inhibition of human recombinant PIM2 at 15 nM related to control ULK1
Serine/threonine-protein kinase pim-2 (Homo sapiens), sequence (Q9P1W9 whole entry, looked up): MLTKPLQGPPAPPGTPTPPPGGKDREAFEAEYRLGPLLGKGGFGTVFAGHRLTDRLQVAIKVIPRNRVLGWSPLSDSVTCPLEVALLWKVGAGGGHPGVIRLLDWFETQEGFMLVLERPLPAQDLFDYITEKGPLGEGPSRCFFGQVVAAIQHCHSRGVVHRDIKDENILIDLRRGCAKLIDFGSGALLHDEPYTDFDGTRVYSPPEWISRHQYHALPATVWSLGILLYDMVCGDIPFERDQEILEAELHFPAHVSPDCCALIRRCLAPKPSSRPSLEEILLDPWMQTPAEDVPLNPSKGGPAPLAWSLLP

[4] = target: T2, Serine/threonine-protein kinase D3 (Homo sapiens) (UniProt O94806); assay: Inhibition of human recombinant PKD3 at 40 nM in presence of ATP by radiometric assay relative to control
T2 sequence (whole entry): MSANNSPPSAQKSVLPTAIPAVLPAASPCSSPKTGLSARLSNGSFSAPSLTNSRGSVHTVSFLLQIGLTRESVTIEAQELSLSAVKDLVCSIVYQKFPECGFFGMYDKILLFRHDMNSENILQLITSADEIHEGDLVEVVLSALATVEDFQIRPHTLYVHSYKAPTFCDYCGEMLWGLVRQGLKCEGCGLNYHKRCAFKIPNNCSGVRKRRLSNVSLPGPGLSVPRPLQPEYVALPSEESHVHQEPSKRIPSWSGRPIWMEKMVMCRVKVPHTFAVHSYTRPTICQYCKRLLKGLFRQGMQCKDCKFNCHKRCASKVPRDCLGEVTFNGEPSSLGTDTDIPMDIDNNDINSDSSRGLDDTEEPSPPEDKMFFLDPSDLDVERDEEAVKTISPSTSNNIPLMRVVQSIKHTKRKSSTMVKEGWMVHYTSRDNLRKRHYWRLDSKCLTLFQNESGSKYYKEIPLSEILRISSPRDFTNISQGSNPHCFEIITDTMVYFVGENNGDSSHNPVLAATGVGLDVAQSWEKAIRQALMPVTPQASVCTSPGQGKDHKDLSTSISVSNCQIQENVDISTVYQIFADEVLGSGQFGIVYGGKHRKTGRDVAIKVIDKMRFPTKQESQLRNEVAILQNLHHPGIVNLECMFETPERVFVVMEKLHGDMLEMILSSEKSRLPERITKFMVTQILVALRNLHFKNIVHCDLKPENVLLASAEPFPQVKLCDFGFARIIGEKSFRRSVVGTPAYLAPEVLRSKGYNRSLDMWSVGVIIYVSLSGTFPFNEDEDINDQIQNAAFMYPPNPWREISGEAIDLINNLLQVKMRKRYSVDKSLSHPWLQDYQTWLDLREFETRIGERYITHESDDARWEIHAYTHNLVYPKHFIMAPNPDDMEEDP

[5] = target: T3, Mitogen-activated protein kinase kinase kinase 2 (Homo sapiens) (UniProt Q9Y2U5); assay: Inhibition of human recombinant MAP3K2 at 40 nM related to control ULK1
T3 sequence (whole entry): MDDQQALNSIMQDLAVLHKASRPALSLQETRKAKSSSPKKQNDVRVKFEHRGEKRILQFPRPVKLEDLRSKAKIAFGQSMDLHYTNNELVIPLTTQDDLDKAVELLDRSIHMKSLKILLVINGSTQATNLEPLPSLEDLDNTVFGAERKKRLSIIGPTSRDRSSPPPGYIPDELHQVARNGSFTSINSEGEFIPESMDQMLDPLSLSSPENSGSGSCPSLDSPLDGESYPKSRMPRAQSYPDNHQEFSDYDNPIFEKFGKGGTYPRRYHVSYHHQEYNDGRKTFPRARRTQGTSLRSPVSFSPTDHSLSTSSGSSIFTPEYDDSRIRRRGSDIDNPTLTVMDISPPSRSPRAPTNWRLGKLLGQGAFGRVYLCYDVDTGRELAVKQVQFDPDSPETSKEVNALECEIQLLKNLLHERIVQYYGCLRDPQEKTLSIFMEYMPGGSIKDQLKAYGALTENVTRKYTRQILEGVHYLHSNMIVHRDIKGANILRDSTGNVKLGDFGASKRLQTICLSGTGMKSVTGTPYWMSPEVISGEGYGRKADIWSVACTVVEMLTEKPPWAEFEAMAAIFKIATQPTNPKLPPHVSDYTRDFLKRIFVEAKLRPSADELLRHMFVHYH

[6] = target: Tyrosine-protein kinase Fes/Fps (Homo sapiens) (UniProt P07332); assay: Inhibition of human recombinant FES at 40 nM related to control ULK1
Tyrosine-protein kinase Fes/Fps (Homo sapiens), sequence (P07332 whole entry): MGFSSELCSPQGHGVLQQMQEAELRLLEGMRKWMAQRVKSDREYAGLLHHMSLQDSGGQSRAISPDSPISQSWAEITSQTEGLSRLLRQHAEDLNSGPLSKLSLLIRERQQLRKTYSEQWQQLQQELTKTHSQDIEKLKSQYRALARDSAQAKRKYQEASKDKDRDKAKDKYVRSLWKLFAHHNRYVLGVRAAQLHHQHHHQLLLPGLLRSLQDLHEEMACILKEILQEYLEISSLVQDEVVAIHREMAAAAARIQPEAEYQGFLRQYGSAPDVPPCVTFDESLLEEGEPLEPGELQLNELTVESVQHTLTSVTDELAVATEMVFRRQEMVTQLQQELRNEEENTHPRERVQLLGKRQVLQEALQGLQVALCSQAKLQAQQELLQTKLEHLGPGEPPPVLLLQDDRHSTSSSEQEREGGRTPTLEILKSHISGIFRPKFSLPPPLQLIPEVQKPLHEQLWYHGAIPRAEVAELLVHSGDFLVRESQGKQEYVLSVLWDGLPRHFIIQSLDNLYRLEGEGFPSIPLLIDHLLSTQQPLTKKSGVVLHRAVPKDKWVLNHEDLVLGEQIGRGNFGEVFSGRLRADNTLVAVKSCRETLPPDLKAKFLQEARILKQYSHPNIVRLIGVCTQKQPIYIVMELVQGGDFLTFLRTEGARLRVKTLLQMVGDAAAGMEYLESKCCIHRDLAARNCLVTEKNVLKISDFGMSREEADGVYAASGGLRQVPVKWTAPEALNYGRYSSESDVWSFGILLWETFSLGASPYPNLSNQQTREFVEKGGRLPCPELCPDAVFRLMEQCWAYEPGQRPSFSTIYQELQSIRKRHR

[7] = target: RAC-gamma serine/threonine-protein kinase (Homo sapiens) (UniProt Q9Y243); assay: Inhibition of human recombinant AKT3 at 40 nM in presence of ATP by radiometric assay relative to control
RAC-gamma serine/threonine-protein kinase (Homo sapiens), sequence (Q9Y243 whole entry): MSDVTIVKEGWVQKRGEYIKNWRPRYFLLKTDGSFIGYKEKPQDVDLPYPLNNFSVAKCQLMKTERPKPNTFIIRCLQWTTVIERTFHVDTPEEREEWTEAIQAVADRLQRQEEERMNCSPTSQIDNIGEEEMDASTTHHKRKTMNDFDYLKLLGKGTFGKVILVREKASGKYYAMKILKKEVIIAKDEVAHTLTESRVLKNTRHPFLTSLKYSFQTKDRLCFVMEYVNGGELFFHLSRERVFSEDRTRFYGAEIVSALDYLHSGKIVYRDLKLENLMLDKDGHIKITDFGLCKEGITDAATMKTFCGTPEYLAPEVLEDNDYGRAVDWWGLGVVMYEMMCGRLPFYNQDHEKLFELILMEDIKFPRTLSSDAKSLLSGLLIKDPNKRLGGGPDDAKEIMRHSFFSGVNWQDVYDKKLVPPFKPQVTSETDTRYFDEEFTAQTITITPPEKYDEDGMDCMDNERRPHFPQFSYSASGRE
Summary of the method: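 Panel of 327 recombinant human kinases in radiometric activity assays, each screened in duplicate at a single inhibitor concentration; percent activity remaining relative to vehicle control, percent inhibition taken as 100 minus activity remaining.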

- fold change (FC) [1]: 0.86
SMILES: CNC(=O)c1ccccc1Oc1nc(Nc2cc(OC)c(OC)c(OC)c2)ncc1Br

- fold change (FC) [2]: 0
- fold change (FC) [3]: 0
SMILES: CC(C)[C@H](NC(=O)c1cc(-c2cnn3cc(-c4ccc(OCCN5CCCCC5)cc4)cnc23)cs1)C(F)(F)F

- inhibition [4]: 7%
- fold change (FC) [5]: 0
- fold change (FC) [6]: 0.21
- inhibition [7]: 2%
SMILES: O=C(N[C@@H](C1CC1)C(F)(F)F)c1cc(-c2cnn3cc(-c4ccc(F)cc4)cnc23)cs1
